The source made the active and inactive calls. The rule behind the calls is not given here.
Columns and labels:
[1] = Induction of chromosomal aberration in human peripheral blood leukocytes assessed as number of chromatid breaks at 20 ug/mL after 24 hrs; format: functional, Leukocyte
Outline: (§1)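 Leukocytes from venous blood of three healthy non-smoking male donors, cultured at 37 °C for 72 h in McCoy's 5a with AB serum and PHA. Compound in 1% acetone was added at 0, 24 or 48 h after culture initiation (72, 48 or 24 h exposure), with water and acetone controls and triplicate cultures. Colchicine was added before harvest, then KCl hypotonic, fixation and Giemsa staining. Gaps and breaks were counted in 350 metaphases per treatment.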

[2] = system: Talaromyces funiculosus; experiment: Antifungal activity against Penicillium funiculosum at 0.5% (w/v) concentration by disc diffusion method; format: functional
Outline: (§2)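 Potato dextrose agar plates were seeded with a spore suspension (10⁶ spores/mL). Compounds in acetone at a final 0.5%, 1% or 2% w/v were loaded onto 5 mm filter-paper discs. Plates were incubated at 28 ± 2 °C for four days. Zone diameter was measured after subtracting the acetone-only plate zone, with carbendazim as standard.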

[3] = system: Aeromonas hydrophila; experiment: Antibacterial activity against Aeromonas hydrophila at 0.125% (w/v) concentration after 24 hrs by disc diffusion method; format: functional
Outline: (§3)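 Disc diffusion on nutrient agar (pH 7.5 ± 0.2) swabbed with bacterial culture; compounds dissolved in chloroform at 0.125%, 0.25% or 0.5% w/v, soaked onto 5 mm filter paper discs placed on seeded plates. Incubated 35 ± 2 °C, 24 h; inhibition zone diameter (mm) measured, minus zone from solvent-only plate.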

[4] = system: Talaromyces funiculosus; experiment: Antifungal activity against Penicillium funiculosum at 2% (w/v) concentration by disc diffusion method; format: functional; outline: as §2
[5] = Induction of chromosomal aberration in human peripheral blood leukocytes assessed as number of chromatid gaps at 20 ug/mL after 24 hrs; format: functional, Leukocyte; outline: as §1
[6] = system: Alternaria macrospora; experiment: Antifungal activity against Alternaria macrospora at 0.5% (w/v) concentration by disc diffusion method; format: functional; outline: as §2
[7] = system: Escherichia coli; experiment: Antibacterial activity against Escherichia coli at 0.125% (w/v) concentration after 24 hrs by disc diffusion method; format: functional; outline: as §3
[8] = system: Aeromonas hydrophila; experiment: Antibacterial activity against Aeromonas hydrophila at 0.25% (w/v) concentration after 24 hrs by disc diffusion method; format: functional; outline: as §3
[9] = system: Salmonella typhi; experiment: Antibacterial activity against Salmonella typhi at 0.5% (w/v) concentration after 24 hrs by disc diffusion method; format: functional, Salmonella enterica subsp. enterica serovar Typhi
Outline: (§4)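 Disc diffusion on nutrient agar (pH 7.5 ± 0.2) swabbed with bacteria. Compounds were dissolved in chloroform at a final 0.125%, 0.25% or 0.5% w/v and loaded onto 5 mm filter-paper discs. Plates were incubated at 35 ± 2 °C for 24 h. The inhibition-zone diameter (mm) was reported after subtracting the zone of the solvent-only plate.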

[10] = system: Aspergillus flavus; experiment: Antifungal activity against Aspergillus flavus at 1% (w/v) concentration by disc diffusion method; format: functional; outline: as §2
[11] = system: Salmonella typhi; experiment: Antibacterial activity against Salmonella typhi at 0.25% (w/v) concentration after 24 hrs by disc diffusion method; format: functional, Salmonella enterica subsp. enterica serovar Typhi; outline: as §4
[12] = system: Escherichia coli; experiment: Antibacterial activity against Escherichia coli at 0.5% (w/v) concentration by after 24 hrs by disc diffusion method; format: functional; outline: as §3
[13] = system: Alternaria macrospora; experiment: Antifungal activity against Alternaria macrospora at 1% (w/v) concentration by disc diffusion method; format: functional; outline: as §2
[14] = system: Salmonella typhi; experiment: Antibacterial activity against Salmonella typhi at 0.125% (w/v) concentration after 24 hrs by disc diffusion method; format: functional, Salmonella enterica subsp. enterica serovar Typhi; outline: as §4
[15] = system: Aspergillus flavus; experiment: Antifungal activity against Aspergillus flavus at 0.5% (w/v) concentration by disc diffusion method; format: functional; outline: as §2
[16] = system: Aeromonas hydrophila; experiment: Antibacterial activity against Aeromonas hydrophila at 0.5% (w/v) concentration after 24 hrs by disc diffusion method; format: functional; outline: as §3
[17] = system: Escherichia coli; experiment: Antibacterial activity against Escherichia coli at 0.25% (w/v) concentration after 24 hrs by disc diffusion method; format: functional; outline: as §3
[18] = system: Fusarium oxysporum; experiment: Antifungal activity against Fusarium oxysporum at 1% (w/v) concentration by disc diffusion method; format: functional; outline: as §2
[19] = system: Fusarium oxysporum; experiment: Antifungal activity against Fusarium oxysporum at 2% (w/v) concentration by disc diffusion method; format: functional; outline: as §2
[20] = system: Fusarium oxysporum; experiment: Antifungal activity against Fusarium oxysporum at 0.5% (w/v) concentration by disc diffusion method; format: functional; outline: as §2
[21] = system: Talaromyces funiculosus; experiment: Antifungal activity against Penicillium funiculosum at 1% (w/v) concentration by disc diffusion method; format: functional; outline: as §2
[22] = system: Alternaria macrospora; experiment: Antifungal activity against Alternaria macrospora at 2% (w/v) concentration by disc diffusion method; format: functional; outline: as §2
[23] = system: Aspergillus flavus; experiment: Antifungal activity against Aspergillus flavus at 2% (w/v) concentration by disc diffusion method; format: functional; outline: as §2

Row | SMILES | inhibition zone (IZ) [2] | inhibition zone (IZ) [3] | inhibition zone (IZ) [4] | inhibition zone (IZ) [6] | inhibition zone (IZ) [8] | inhibition zone (IZ) [9] | inhibition zone (IZ) [10] | inhibition zone (IZ) [11] | inhibition zone (IZ) [12] | inhibition zone (IZ) [13] | inhibition zone (IZ) [14] | inhibition zone (IZ) [15] | inhibition zone (IZ) [16] | inhibition zone (IZ) [17] | inhibition zone (IZ) [18] | inhibition zone (IZ) [19] | inhibition zone (IZ) [20] | inhibition zone (IZ) [21] | inhibition zone (IZ) [22] | inhibition zone (IZ) [23] | also measured
1 | Cc1ccc2c(Cl)c3c(nc2c1)C=CNN=C3 | 3 mm | 5 mm | 11 mm | 4 mm | 9 mm | 13 mm | 7 mm | 9 mm | 5 mm | 10 mm | 4 mm | 4 mm | 12 mm | 1 mm | 7 mm | 11 mm | 3 mm | 6 mm | 12 mm | 11 mm | Activity [1]: 0.6%; Activity [5]: 1.1%; Activity [7]: inactive
2 | COC(=O)Nc1nc2ccccc2[nH]1 [CARBENDAZIM] | 9 mm |  | 21 mm | 7 mm |  |  | 14 mm |  |  | 13 mm |  | 6 mm |  |  | 11 mm | 18 mm | 6 mm | 16 mm | 18 mm | 21 mm | 
3 | Clc1ccc2nc3c(c(Cl)c2c1)C=NNC=C3 | 6 mm | 6 mm | 14 mm | 5 mm | 11 mm | 19 mm | 8 mm | 12 mm | 11 mm | 9 mm | 6 mm | 5 mm | 16 mm | 7 mm | 8 mm | 13 mm | 4 mm | 9 mm | 15 mm | 13 mm | inhibition zone (IZ) [7]: 3 mm
4 | CN[C@@H]1[C@H](O[C@H]2[C@H](O[C@H]3[C@H](O)[C@@H](O)[C@H](N=C(N)N)[C@@H](O)[C@@H]3N=C(N)N)O[C@@H](C)[C@]2(O)C=O)O[C@@H](CO)[C@H](O)[C@H]1O (stereo in doubt) [STREPTOMYCIN] |  | 8 mm |  |  | 12 mm | 18 mm |  | 10 mm | 15 mm |  | 8 mm |  | 19 mm | 9 mm |  |  |  |  |  |  | inhibition zone (IZ) [7]: 6 mm
5 | Cc1ccc2c(Cl)c(C=O)c(/C=C/O)nc2c1 | 1 mm | 3 mm | 8 mm | 2 mm | 7 mm | 13 mm | 5 mm | 8 mm | 2 mm | 4 mm | 4 mm | 3 mm | 10 mm |  | 4 mm | 9 mm | 1 mm | 3 mm | 7 mm | 9 mm | Activity [7]: inactive; Activity [17]: inactive
6 | O=Cc1c(/C=C/O)nc2ccc(Cl)cc2c1Cl | 2 mm | 5 mm | 10 mm | 3 mm | 9 mm | 17 mm | 6 mm | 11 mm | 8 mm | 7 mm | 6 mm | 3 mm | 14 mm | 5 mm | 5 mm | 11 mm | 2 mm | 5 mm | 11 mm | 10 mm | inhibition zone (IZ) [7]: 1 mm
7 | Clc1c2c(nc3ccccc13)C=CNN=C2 | 1 mm | 5 mm | 9 mm | 1 mm | 8 mm | 10 mm | 5 mm | 6 mm | 4 mm | 3 mm | 4 mm | 3 mm | 12 mm | 2 mm | 3 mm | 7 mm |  | 4 mm | 7 mm | 9 mm | Activity [7]: inactive; Activity [20]: inactive
8 | Cc1cccc2c(Cl)c(C=O)c(/C=C/O)nc12 |  | 4 mm | 6 mm | 2 mm | 8 mm | 11 mm | 2 mm | 7 mm |  | 5 mm | 4 mm | 1 mm | 11 mm |  | 3 mm | 7 mm |  | 2 mm | 9 mm | 5 mm | Activity [2]: inactive; Activity [7]: inactive; Activity [12]: inactive; Activity [17]: inactive; Activity [20]: inactive
9 | O=Cc1c(/C=C/O)nc2ccccc2c1Cl |  | 4 mm | 5 mm |  | 6 mm | 9 mm | 3 mm | 5 mm |  | 1 mm | 3 mm | 2 mm | 9 mm |  |  | 4 mm |  | 1 mm | 4 mm | 8 mm | Activity [2]: inactive; Activity [6]: inactive; Activity [7]: inactive; Activity [12]: inactive; Activity [17]: inactive; Activity [18]: inactive; Activity [20]: inactive
10 | Cc1ccc(C)c2c(Cl)c(C=O)c(/C=C/O)nc12 | 3 mm | 4 mm | 11 mm | 3 mm | 6 mm | 13 mm | 7 mm | 8 mm | 9 mm | 8 mm | 5 mm | 4 mm | 10 mm | 5 mm | 7 mm | 12 mm | 3 mm | 7 mm | 13 mm | 12 mm | inhibition zone (IZ) [7]: 3 mm
